One assay deals with J82. The assay can be described thus: Cytotoxicity against human J82 cells after 3 days by MTT assay. It counts as functional, cell-based. Conditions: J82, 72 h. In a few lines:
(§1)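 Human ATCC lines (MRC-5 normal lung fibroblasts, AGS gastric adenocarcinoma, HL-60 leukemia, SK-MES-1 lung cancer, J82 bladder carcinoma) seeded at 50,000 cells/mL in 96-well plates. Compounds added one day later in medium at 0 up to 100 µM for 3 days. Read-out by MTT reduction against untreated controls, with etoposide as reference. IC50 reported for S- and R-configured compounds.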
(In general: Tetrazolium assays rely on reduction of a dye to a coloured formazan, in cell work by metabolically active cells.)

In another assay the test system is AGS. Description: Cytotoxicity against human AGS cells after 3 days by MTT assay. Type of assay: functional, cell-based. To be noted: 72 h. An outline of the steps: as §1
Another assay has as its system HL-60. Description: Cytotoxicity against human HL60 cells after 3 days by MTT assay. It counts as functional, cell-based. To be noted: HL-60, 72 h. In a few lines: as §1
Another assay deals with MRC5. The assay can be described thus: Cytotoxicity against human MRC5 cells after 3 days by MTT assay. It counts as cell-based. To be noted: MRC5, 72 h. In a few lines:
as §1

The next assay deals with SK-MES-1. Description: Cytotoxicity against human SKMES1 cells after 3 days by MTT assay. Type of assay: functional, cell-based. Conditions: SK-MES-1, 72 h. In a few lines: as §1
The subject of a further assay is KB. Description: Cytotoxicity against human KB cells at 30 uM. Type of assay: functional.

Among the data in ChEMBL document CHEMBL1153615, “Antiproliferative activity of arborescidine alkaloids and derivatives” (Eur J Med Chem, 2009) are IC50 and Activity values, retold here.

The structures appear in SMILES notation. Bounds are passed on as bounds.

Take `C=CCCC[C@H]1c2[nH]c3ccccc3c2CCN1C(=O)OC`: the concentration for half-maximal inhibition (IC50) with J82, in the assay with AGS, in the assay with HL-60, with MRC5 and in the assay with SK-MES-1 was > 100 µM in each case.
With `C=CCCCC1c2[nH]c3ccccc3c2CCN1C` (stereo not given), the IC50 in the assay with J82 was 76.4 µM; in the assay on AGS it was 34.5 µM; in the assay on HL-60, > 100 µM; in the assay on MRC5 it was 42.2 µM; with SK-MES-1, 58.6 µM.
For `CN1CCc2c3n(c4cc(Br)ccc24)C=CCC[C@@H]31`, the IC50 in the assay on J82 was 45.5 µM; in the assay on AGS, > 100 µM; in the assay with HL-60 it was > 100 µM; with MRC5 it was > 100 µM; in the assay on SK-MES-1 it was 91.3 µM. In the assay on KB, the Activity is given as 100%.
On to `C=CCCCC1=NCCc2c1[nH]c1ccccc21`, for which the IC50 was 47.6 µM with J82; 40.3 µM in the assay with AGS; > 100 µM in the assay with HL-60; 44.6 µM in the assay on MRC5; 36.1 µM in the assay on SK-MES-1.
For `COC(=O)N1CCc2c([nH]c3ccccc23)[C@@H]1CCCC(O)CO` (stereo not given in full) the same measures were > 100 µM, 63.1 µM, > 100 µM, > 100 µM and 88.3 µM.
`CN1CCc2c3n(c4cc(Br)ccc24)[C@@H](O)CCC[C@@H]31`: the IC50 is > 100 µM in the assay with J82; 30.9 µM in the assay with AGS; > 100 µM with HL-60; 31.9 µM with MRC5; > 100 µM in the assay with SK-MES-1. Moreover, in the assay on KB, the Activity is 100%.
For `C=CCCC[C@@H]1NCCc2c1[nH]c1ccccc21`, the IC50 in the assay on J82 was 25.7 µM; in the assay with AGS, 14.3 µM; with HL-60, 69.3 µM; with MRC5, 20.1 µM; with SK-MES-1, 19.1 µM.
For `COC(=O)N1CCc2c3n(c4cc(Br)ccc24)[C@@H](O)CCC[C@@H]31` the same measures were 16.4 µM, 22.8 µM, > 100 µM, 60 µM and 18.1 µM.
For `COC(=O)N1CCc2c3n(c4ccccc24)[C@@H](O)CCC[C@@H]31` the same measures were 72.8 µM, 16.8 µM, 96.6 µM, 35.7 µM and 25.1 µM.
In the case of `C=CCCCC1=NCCc2c1[nH]c1cc(Br)ccc21`, the IC50 in the assay with J82 was 39.3 µM; with AGS, 26.9 µM; in the assay with HL-60, > 100 µM; in the assay with MRC5 it was 40.1 µM; in the assay on SK-MES-1 it was 39.7 µM.
`C=CCCCC1c2[nH]c3cc(Br)ccc3c2CCN1C` (stereo not given): the IC50 with J82 is 78.8 µM; with AGS, 69.9 µM; with HL-60, > 100 µM; in the assay on MRC5 it was 78.9 µM; with SK-MES-1, 75.8 µM.
As for `C=CCCC[C@@H]1NCCc2c1[nH]c1cc(Br)ccc21`, the IC50 with J82 was 18.9 µM; in the assay on AGS, 8.8 µM; in the assay on HL-60, > 100 µM; in the assay with MRC5 it was 18.1 µM; in the assay with SK-MES-1 it was 12.7 µM.
Regarding `COC(=O)N1CCc2c([nH]c3cc(Br)ccc23)[C@@H]1CCCC=O`, the IC50 in the assay on J82 turned out to be 74.9 µM; with AGS, 21.4 µM; in the assay on HL-60, 99.4 µM; in the assay on MRC5 it was 53.6 µM; in the assay with SK-MES-1, 48.2 µM.
For `COC(=O)N1CCc2c([nH]c3cc(Br)ccc23)[C@@H]1CCCC(O)CO` (stereo not given in full) the same measures were > 100 µM, > 100 µM, > 100 µM, > 100 µM and > 100 µM.
Turning to `Brc1ccc2c3c([nH]c2c1)[C@@H]1CCCCN1CC3` [ARBORESCIDINE A], the IC50 in the assay with J82 is > 100 µM; in the assay with AGS, 65.3 µM; with HL-60, 34.5 µM; with MRC5, 71.6 µM; in the assay with SK-MES-1, > 100 µM. For the same compound, the Activity in the assay on KB was 100%.
As to `CN1CCc2c3n(c4ccccc24)[C@@H](O)CCC[C@@H]31` [DESBROMOARBORESCIDINE C], the IC50 in the assay with J82, in the assay on AGS, in the assay with HL-60, in the assay with MRC5 and in the assay with SK-MES-1 was > 100 µM each time.
On to `CN1CCc2c3n(c4ccccc24)C=CCC[C@@H]31` [DESBROMOARBORESCIDINEB], for which the IC50 was 29.5 µM in the assay with J82; 41.7 µM with AGS; > 100 µM with HL-60; 62.6 µM with MRC5; 32.3 µM in the assay with SK-MES-1.
With `COc1cc([C@@H]2c3cc4c(cc3[C@@H](O[C@@H]3O[C@@H]5CO[C@@H](C)O[C@H]5[C@H](O)[C@H]3O)[C@H]3COC(=O)[C@H]23)OCO4)cc(OC)c1O` [ETOPOSIDE], the IC50 in the assay on J82 stood at 2.5 µM; with SK-MES-1, 2.8 µM.

One may read the IC50 as the concentration needed to halve the response being measured. High values mean a need for much substance, low ones inhibition by little substance.
